# Test results reported in ChEMBL document CHEMBL4330151, “Antiviral Compounds from Codiaeum peltatum Targeted by a Multi-informative Molecular Networks Approach” (J Nat Prod, 2019).
# What was measured:
# [1] = Cytotoxicity against African green monkey Vero cells by MTS assay; assay type: cell-based; conditions: chlorocebus sabaeus
# Method in brief: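 Uninfected Vero A cells were exposed to the same compound concentrations as the CHIKV antiviral plates and incubated 5 days at 37 °C, 5% CO2. MTS/PMS was added for 1.5 h and absorbance read at 498 nm. OD values were converted to control percentages, and CC50 was obtained by logarithmic interpolation. Values are medians ± absolute deviation of at least three independent assays.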
# Chikungunya virus = assay: Antiviral activity against Chikungunya virus Indian Ocean strain 899 infected in African green monkey Vero cells assessed as protection against virus-induced cytopathic effect after 5 days by MTS assay; assay type: functional, organism-based; conditions: Indian Ocean strain 899, Vero, 120 h
# [2] = Selectivity index, ratio of CC50 for African green monkey Vero cells to EC50 for Chikungunya virus Indian Ocean strain 899 infected in African green monkey Vero cells; assay type: toxicity; conditions: read-out: Ratio CC50/EC50
# Method in brief: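 SI is CC50 (Vero) divided by EC50 (CHIKV) from the same 5-day MTS assay. For CC50, uninfected Vero A cells were exposed to the same compound concentrations. CC50 is the concentration reducing viable cells by 50%, by logarithmic interpolation of OD 498 nm control percentages. Median of ≥3 independent assays.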
# [3] = Inhibition of ZIKV N-terminal His6-tagged NS5 protein expressed in Escherichia coli using (Poly U) RNA template […] in presence of ATP by picogreen dye based assay; parameters: species or system Zika virus
# [4] = Inhibition of DENV2 N-terminal His6-tagged NS5 protein expressed in Escherichia coli using (Poly U) RNA template […] in presence of ATP by picogreen dye based assay; parameters: species or system dengue virus type 2
# [5] = Inhibition of ZIKV N-terminal His6-tagged NS5 protein expressed in Escherichia coli using (Poly U) RNA template […] in presence of ATP/Triton-X-100 by picogreen dye based assay; parameters: species or system Zika virus
# [6] = Inhibition of DENV2 N-terminal His6-tagged NS5 protein expressed in Escherichia coli using (Poly U) RNA template […] in presence of ATP/Triton-X-100 by picogreen dye based assay; parameters: species or system dengue virus type 2
# [7] = Inhibition of GTP-bodipy binding to ZIKV N-terminal His6-tagged NS5 protein expressed in Escherichia coli after 15 mins by fluorescence polarization assay; parameters: species or system Zika virus; conditions: read-out: Kd(app)
# Method in brief: (§1)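 Buffer was 50 mM Tris pH 7.5, 50 mM NaCl, 0.01% NP40 and 1 mM DTT, with 50 nM GTP-bodipy. NS5 was 300 nM for DENV-2 and 150 nM for ZIKV, with seven compound concentrations in 5% DMSO. Plates were incubated 15 min at room temperature, and fluorescence polarization was read at 485/520 nm after background subtraction. Kdapp was curve-fitted from triplicates in a single experiment.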
# [8] = Inhibition of GTP-bodipy binding to DENV2 N-terminal His6-tagged NS5 protein expressed in Escherichia coli after 15 mins by fluorescence polarization assay; parameters: species or system dengue virus type 2; conditions: read-out: Kd(app); method in brief: as §1
SMILES,CC50 [1] [µM],EC50 (Chikungunya virus) [µM],selectivity ratio [2],IC50 [3] [µM],IC50 [4] [µM],IC50 [5] [µM],IC50 [6] [µM],Kd [7] [µM],Kd [8] [µM]
C=C(C)[C@@]12OC3(c4ccccc4)O[C@@H]1[C@@H]1[C@@H]4O[C@]4(CO)[C@@H](O)[C@@]4(O)[C@@H](C[C@H](C)[C@@H]4OC(=O)c4ccccc4)[C@@]1(O3)[C@](C)(O)[C@@H]2OC(=O)c1ccccc1,52,10,5,> 69,> 69,,,,
COc1cc2c(C)c3c(cc2c2cc(O)c(C)cc12)O[C@H]1c2c(cc(O)c4cc(C)c(O)cc24)C(C)(C)C(=O)[C@]1(OC)O3,> 129,> 172,,8.1,9.1,> 100,> 100,> 100,> 100
Cn1c(=O)c2c(c3ccccc31)OC(C)(C)[C@H]1CC[C@@](C)(O)[C@H](Cl)[C@H]21,> 208,> 277,,> 138,> 119,,,,
Cn1c2c(c(=O)c3ccccc31)[C@H]1[C@@H](Cl)[C@](C)(O)CC[C@@H]1C(C)(C)O2,> 277,> 277,,,,,,,
CO[C@]12Oc3c(cc4c(c3C)C(=O)C(=O)c3cc(C)c(O)cc3-4)O[C@H]1c1c(cc(O)c3cc(C)c(O)cc13)C(C)(C)C2=O,> 172,> 172,,8.1,12.1,36,67.2,32.1,9.3
COc1cc2c(C)c3c(cc2c2cc(O)c(C)cc12)O[C@H]1c2c(cc(O)c4cc(C)c(O)cc24)C(C)(C)C(=O)[C@@]1(OC)O3,> 172,> 86,,4.8,4.5,> 100,> 100,> 100,> 100
CC(=O)OCn1c(=O)c2c(c3ccccc31)OC(C)(C)[C@H]1CC[C@@](C)(O)[C@H](Cl)[C@H]21,> 239,> 239,,> 138,> 119,,,,
C=C(C)[C@@]12OC3(c4ccccc4)O[C@@]4([C@H]([C@H]1O)[C@@H]1O[C@]1(CO)[C@@H](O)[C@@]1(O)[C@H]4C[C@H](C)[C@@H]1OC(=O)c1ccccc1)[C@](C)(O3)[C@@H]2OC(=O)c1ccccc1,49,4.4,11,> 69,> 69,,,,
COc1cc2c3c(cc(O)c2cc1C)C(C)(C)C(=O)[C@@]1(OC)Oc2c(cc4c(cc(OC)c5cc(C)c(OC)cc54)c2C)O[C@@H]31,,,,13.6,21.7,> 100,> 100,> 100,> 100
COc1cc2c3c(cc(O)c2cc1C)C(C)(C)C(=O)[C@@]1(OC)Oc2c(cc4c(cc(OC)c5cc(C)c(O)cc54)c2C)O[C@@H]31,,,,10.9,14.5,> 100,> 100,> 100,> 100
CC1(C)Oc2c(c(=O)[nH]c3ccccc23)[C@H]2[C@@H](Cl)[C@](C)(O)CC[C@@H]21,> 288,> 288,,,,,,,
COc1cc2c3c(cc(O)c2cc1C)C(C)(C)C(=O)[C@]1(OC)Oc2c(cc4c(cc(OC)c5cc(C)c(OC)cc54)c2C)O[C@@H]31,,,,12.7,17.8,> 100,> 100,> 100,> 100
Nc1ncnc2c1ncn2[C@@H]1O[C@H](COP(=O)(O)OP(=O)(O)OP(=O)(O)O)C[C@H]1O,,,,0.14,0.07,,,,
